Assay results gathered from unrelated publications.
CDK1: Cyclin-dependent kinase 1 (CDK1, Homo sapiens, UniProt P06493)
DPP4: Dipeptidyl peptidase 4 (DPP4, Homo sapiens, UniProt P27487)

Compound | target | effect on | action | technique | tested at | measurement | value
O=C1NC(=NCc2cccs2)S/C1=C\c1ccc2ncccc2c1 | CDK1 | enzyme activity | inhibitor | ADP detection | 100 µM | inhibition | 100%
C=CC(=O)N1CCC(COCC(=O)N2CCN(c3nc(-c4cnc(N)nc4C(F)F)nc(N4CCOC[C@@H]4C)n3)CC2)CC1 | Cyclin-dependent kinase 9 (CDK9, Homo sapiens, UniProt P50750) | binding |  | competition with immobilised ligand | 1 µM | remaining binding | 100%
Cn1c(=O)cc(N2CCC(N)CC2)n(Cc2nc3ccccc3c(=O)n2-c2ccc(F)cc2)c1=O | DPP4 | enzyme activity | inhibitor |  | 20 µM | inhibition | 19.9%
Cc1cc([C@@H](C)Nc2ccccc2C(=O)O)c2nc(N3CCC(F)(F)CC3)c(C#N)c(=O)n2c1 | RAC-alpha serine/threonine-protein kinase (AKT1, Homo sapiens, UniProt P31749) | binding |  | competition with immobilised ligand | 1 µM | remaining binding | 100%
Cn1c(=O)cc(N2CCC(N)CC2)n(Cc2nc3ccc(Br)cc3c(=O)n2-c2ccc(F)cc2)c1=O | DPP4 | enzyme activity | inhibitor |  | 20 µM | inhibition | 27.3%
CNc1ncc2c(/C=C/C(=O)N3CCC(OC)CC3)nn(Cc3cccc(C(F)(F)F)c3)c2n1 | Cyclin-dependent kinase 1, with cyclin A2 (CDK1, Homo sapiens, UniProt P06493) | enzyme activity | inhibitor | radiometric | 1 µM | remaining activity | 86%
O=C(Cn1cc(C=CC(=O)c2ccc(F)cc2)nn1)Nc1nc(-c2ccccc2)cs1 | Stromelysin-2 (Homo sapiens, UniProt P09238) | enzyme activity | inhibitor |  | 0.5 µM | inhibition | 82.4%
COc1cc(-c2cncc3c2CN(C)Cc2cc(N4CCNCC4)ccc2-3)cc(OC)c1OC | Ephrin type-A receptor 2 (EPHA2, Homo sapiens, UniProt P29317) | enzyme activity | inhibitor |  | 1 µM | remaining activity | 103%
Cc1cc2cc(Oc3ccnc(Nc4cccc(CS(=O)(=O)NCCN(C)C)c4)n3)ccc2[nH]1 | CDK1 | enzyme activity | inhibitor | ADP detection | 100 µM | inhibition | 100%
Cn1c(=O)cc(N2CCC(N)CC2)n(Cc2nc3ccc(Br)cc3c(=O)n2-c2ccccc2)c1=O | DPP4 | enzyme activity | inhibitor |  | 20 µM | inhibition | 12.9%
CCO[C@@H](Cc1ccc(OCCc2ccc(OS(C)(=O)=O)cc2)cc1)C(=O)O | CDK1 | enzyme activity | inhibitor | ADP detection | 10 µM | inhibition | 65.9%
CN(C)c1ncnc2c1ncn2[C@@H]1O[C@H](CCl)[C@@H](NC(=O)[C@H](CSC(c2ccccc2)c2ccccc2)NC(=O)OC(C)(C)C)[C@H]1O | Aminopeptidase N (ANPEP, Homo sapiens, UniProt P15144) | enzyme activity | inhibitor | fluorescence | 10 µM | inhibition | 4.6%
